Our source for the inhibition, IC50 and Activity values is ChEMBL document CHEMBL1156412, “Absolute stereostructures of three new sesquiterpenes from the fruit of Alpinia oxyphylla with inhibitory effects on nitric oxide production and degranulation in RBL-2H3 cells” (J Nat Prod, 2002).

Some results are limits rather than exact numbers.

A word on the inhibition: it is the relative decrease from the control value, in per cent. By IC50 is commonly meant the concentration needed to halve the response being measured.

Data set [1] relates to RBL-2H3. Kind of data set: Inhibition of rat RBL2H3 cell degranulation assessed as inhibition of beta-hexosamidase release at 30 uM after 10 mins by microplate reader assay relative to control. It counts as functional. To be noted: RBL-2H3, 10 min. In outline: (§1)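 RBL-2H3 cells, 2 × 10^5/well, sensitized overnight with 0.45 µg/mL anti-DNP IgE. Cells washed, then held in Siraganian buffer (pH 7.2, glucose, CaCl2, 0.1% BSA). Sample (0.1% DMSO final) added for 10 min, then DNP-BSA (10 µg/mL final) for 10 min at 37 °C. Supernatant β-hexosaminidase assayed on 1 mM p-nitrophenyl-N-acetyl-β-D-glucosaminide, pH 4.5, 1 h, 405 nm. Inhibition corrected for blank and spontaneous release; N=4.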

The test system of data set [2] is RBL-2H3. Kind of data set: Inhibition of rat RBL2H3 cell degranulation assessed as inhibition of beta-hexosamidase release at 100 uM after 10 mins by microplate reader assay relative to control. Format: functional. The note with it: RBL-2H3, 10 min. The gist of the method:
as §1

The subject of data set [3] is RBL-2H3. Nature of the data set: Inhibition of rat RBL2H3 cell degranulation assessed as inhibition of beta-hexosamidase release after 10 mins by microplate reader assay. It counts as functional, cell-based. The note with it: RBL-2H3, 10 min. The gist of the method:
as §1

The subject of data set [4] is RBL-2H3. Kind of data set: Inhibition of rat RBL2H3 cell degranulation assessed as inhibition of beta-hexosamidase release at 10 uM after 10 mins by microplate reader assay relative to control. To be noted: RBL-2H3, 10 min. It counts as functional. The gist of the method:
as §1

The test system of data set [5] is Macrophage. Nature of the data set: Inhibition of LPS-induced NO production in ddY mouse macrophages assessed as […] accumulation at 10 uM after 20 hrs by Griess reagent method relative to control. Format: functional. The gist of the method:
(§2)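 Adherent peritoneal macrophages from male ddY mice, 5 × 10^5 cells/well, in RPMI 1640 with 5% FCS. Cultured 20 h with 10 µg/mL LPS and compound (3-100 µM, 0.5% DMSO final). Nitrite in the medium measured with Griess reagent. Inhibition % = (A−B)/(A−C)×100 against LPS-only and unstimulated wells. N=4; IC50 determined graphically.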
For orientation: The Griess reaction detects nitrite, a stable product of nitric oxide.

In data set [6] the test system is Macrophage. Nature of the data set: Inhibition of LPS-induced NO production in ddY mouse macrophages assessed as […] accumulation at 30 uM after 20 hrs by Griess reagent method relative to control. It counts as functional. The gist of the method:
as §2

For data set [7], the system named is Macrophage. Nature of the data set: Inhibition of LPS-induced NO production in ddY mouse macrophages assessed as […] accumulation at 100 uM after 20 hrs by Griess reagent method relative to control. Format: functional. In outline:
as §2

The subject of data set [8] is Macrophage. Kind of data set: Inhibition of LPS-induced NO production in ddY mouse macrophages assessed as […] accumulation after 20 hrs by Griess reagent method. It counts as functional, cell-based. The gist of the method:
as §2

Data set [9] concerns Macrophage. Kind of data set: Inhibition of LPS-induced NO production in ddY mouse macrophages assessed as nitrite accumulation at 3 uM after 20 hrs by Griess reagent method relative to control.
The nature of data set [10]: Cytotoxicity against ddY mouse macrophages after 20 hrs by MTT assay. Format: cell-based. To be noted: macrophage. In outline:
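Peritoneal exudate macrophages from male ddY mice (adherent after 1 h preculture, >95% macrophages) in RPMI 1640 with 5% FCS. Exposed to 10 µg/mL LPS plus test compound, 0.5% DMSO final, for 20 h. MTT then added for 4 h. Formazan dissolved in 2-propanol/0.04 M HCl and read at 570 nm (reference 655 nm).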
(In general: Formazan colour is commonly taken as a measure of viable cells.)

`COc1cc(/C=C/C(=O)CC(=O)/C=C/c2ccc(O)c(OC)c2)ccc1O` [CURCUMIN]: the inhibition at 30 µM in data set [1] was found to be 14.2%. Besides, the inhibition at 100 µM in [2] turned out to be 62.6%. Further, the half-maximal inhibitory concentration (IC50) in [3] was found to be 3 µM.
As to `O=c1cc(-c2ccc(O)c(O)c2)oc2cc(O)cc(O)c12` [LUTEOLIN], the half-maximal inhibitory concentration (IC50) in data set [3] was determined as 82 µM.
Turning to `C=C(C)[C@H]1C=C2[C@](C)(CCC[C@@]2(C)O)CC1` [OXYPHYLLOL A], the inhibition at 10 µM is -8.3% in data set [4] and 19.3% in data set [5]. Moreover, the inhibition at 30 µM in [1] is -15.1%; in [6], 40.4%. In addition, the inhibition at 100 µM in data set [2] was -24%; in data set [7], 74.2%. The half-maximal inhibitory concentration (IC50) in [8] was 42 µM. Also, the inhibition at 3 µM in data set [9] is 12.5%.
For `COc1cc(O)c2c(=O)c(O)c(-c3ccccc3)oc2c1` [IZALPININ], in data set [10], the Activity entry is “Toxic”. In addition, the values for the inhibition at 10 µM in data set [4] and in [5] were 1.6% and 14.6%, respectively. Also, the inhibition at 30 µM in data set [1] was 8.7%; in data set [6], 13.4%. The values for the inhibition at 100 µM in [2] and in [7] were 27.5% and 41.5%, respectively. Moreover, the 50% inhibitory concentration (IC50) in [8] was more than 30 µM. In data set [9], the inhibition at 3 µM was found to be 6.3%.
In the case of `C[C@@]12CCC(=O)C=C1[C@](C)(O)[C@H](O)CC2` [OXYPHYLLENONE B], the inhibition at 10 µM in [4] is -0.8%; in [5], 0.4%. Also, the inhibition at 30 µM in [1] is -1.3%; in data set [6], 19.2%. For the same compound, the results for the inhibition at 100 µM in data set [2] and in data set [7] were -1.8% and 41.2%, respectively. Further, the IC50 in data set [8] was more than 100 µM. Moreover, in data set [9], the inhibition at 3 µM was -8.1%.
In the case of `C=C(C)[C@@H]1CC[C@@]2(C)CCC[C@@](C)(O)[C@@H]2C1`, the inhibition at 10 µM in [4] is 2.9%; in data set [5], 19.2%. The inhibition at 30 µM in [1] is 4.4%; in [6] it was 42.2%. Besides, the inhibition at 100 µM in data set [2] came out at 11.9%; in data set [7], 73.3%. Further, the IC50 in data set [8] came out at 39 µM. Besides, the inhibition at 3 µM in [9] was 2.5%.
With `C=C(C)[C@@H]1CC=C2[C@@H](O)CC[C@@H](C)[C@]2(C)C1`, the inhibition at 10 µM in [4] is -5%; in [5] it was 1.8%. The inhibition at 30 µM in [1] is -9.2%; in data set [6], 31%. Further, the inhibition at 100 µM is -8% in data set [2] and 65.3% in data set [7]. For the same compound, the concentration for half-maximal inhibition (IC50) in data set [8] was found to be 48 µM. In [9], the inhibition at 3 µM is 5.8%.
`C=C(C)[C@@H]1CCC2=CC(=O)C[C@@H](C)[C@]2(C)C1` [NOOTKATONE]: the inhibition at 10 µM in data set [4] turned out to be 2%; in [5], 10.7%. In addition, the inhibition at 30 µM in data set [1] turned out to be 8.2%; in data set [6], 44.8%. Moreover, the inhibition at 100 µM is 25.8% in data set [2] and 86.9% in data set [7]. For the same compound, the IC50 in data set [8] was 34 µM. Besides, the inhibition at 3 µM in data set [9] was -6.2%.
For `CC(C)[C@H]1CCC(=O)C2=C1[C@H](O)[C@](C)(O)CC2` [OXYPHYLLENODIOL B], the inhibition at 10 µM in data set [4] was -4.3%; in data set [5], -0.4%. For the same compound, the inhibition at 30 µM was -3.3% in [1] and 19.6% in data set [6]. Besides, the inhibition at 100 µM in data set [2] was -3.1%; in [7], 40.1%. Besides, the IC50 in data set [8] is more than 100 µM. The inhibition at 3 µM in data set [9] is -4.2%.
For the compound `C=C1CC[C@H]2C(C)(C)CCC[C@]2(C)[C@H]1C/C=C(/C=O)CC=O`, the Activity result in data set [10] is given as “Toxic”. In addition, the figures for the inhibition at 10 µM in [4] and in data set [5] were -0.9% and 9.3%, respectively. In addition, the inhibition at 30 µM in data set [1] is 13.1%; in [6] it was 68.1%. The inhibition at 100 µM in [2] is 42%; in data set [7] it was 95.6%. In data set [8], the half-inhibitory concentration (IC50) is 22 µM. The inhibition at 3 µM in data set [9] is -4.7%.
On to `CC(C)[C@@H]1CCC(=O)C2=C1[C@H](O)[C@](C)(O)CC2` [OXYPHYLLENODIOL A], for which the inhibition at 10 µM in [4] was 1.1%; in [5], 16.9%. Further, the values for the inhibition at 30 µM in data set [1] and in data set [6] were 0.4% and 52.5%, respectively. Also, the inhibition at 100 µM in [2] was found to be 1.7%; in data set [7], 102%. Besides, the IC50 in [8] was 28 µM. The inhibition at 3 µM in data set [9] was 11.8%.
For the compound `C[C@@]12CCC(=O)C=C1[C@@](C)(O)[C@H](O)CC2` [OXYPHYLLENONE A], the inhibition at 10 µM in data set [4] is -3.3%; in data set [5] it was -2.9%. For the same compound, the inhibition at 30 µM was -4.5% in data set [1] and 43% in [6]. Besides, the results for the inhibition at 100 µM in data set [2] and in [7] were -4.7% and 85.7%, respectively. Besides, the IC50 in data set [8] worked out at 35 µM. Besides, the inhibition at 3 µM in data set [9] turned out to be 1.6%.
Consider `C=C(C)[C@@H]1CC[C@@]2(C)CC[C@@H](O)C(=C)C2C1` (some centres not stated) [ISOCYPEROL], for which the inhibition at 10 µM was -5.3% in data set [4] and 23.9% in [5]. Further, the inhibition at 30 µM in data set [1] was -11.9%; in [6], 64.4%. Further, the inhibition at 100 µM in data set [2] was -28.9%; in [7] it was 96.8%. Also, in data set [8], the IC50 is 21 µM. For the same compound, in data set [9], the inhibition at 3 µM is 10.3%.
Regarding `COc1cc(O)c2c(=O)cc(-c3ccccc3)oc2c1` [TECHTOCHRYSIN], the Activity entry in data set [10] is given as “Toxic”. Moreover, the inhibition at 10 µM is 11.9% in [4] and 19.2% in [5]. Besides, the inhibition at 30 µM in [1] was found to be 40.8%; in data set [6], 60.6%. In addition, the inhibition at 100 µM stood at 75.1% in [2] and 87.6% in data set [7]. Also, the 50% inhibitory concentration (IC50) in [3] turned out to be 49 µM; in data set [8], 23 µM. Besides, the inhibition at 3 µM in data set [9] was -0.1%.
As to `CNC(=N)NCCC[C@H](N)C(=O)O` [TILARGININE], in [5], the inhibition at 10 µM amounted to 17.7%. Further, in [6], the inhibition at 30 µM is 52.3%. For the same compound, the inhibition at 100 µM in [7] was 79.2%. Also, the IC50 in data set [8] was determined as 28 µM. Further, the inhibition at 3 µM in data set [9] was found to be 2%.
As for `C=C(C)[C@@H]1CC[C@@]2(O)[C@@H](O)CC[C@@H](C)[C@]2(C)C1` [OXYPHYLLOL C], the inhibition at 10 µM in data set [4] was -1.1%. In data set [1], the inhibition at 30 µM amounted to 2.4%. For the same compound, in data set [2], the inhibition at 100 µM stood at 8.2%.
